ChEMBL document CHEMBL5143722, “Antimicrobial Peptides against Multidrug-Resistant Pseudomonas aeruginosa Biofilm from Cystic Fibrosis Patients” (J Med Chem, 2022)
The source made the active and inactive calls.

Legend:
[1] = system: Pseudomonas aeruginosa; assay: Antibiofilm activity against Pseudomonas aeruginosa clinical isolate 24 assessed as inhibition of biofilm formation at sub-inhibitory concentration incubated for 24 hrs by crystal violet staining based microtiter plate method; assay type: functional, organism-based
Method in brief: (§1)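 Washed overnight cultures in BM2 medium at 1 × 10^6 CFU/mL with 2-fold serial peptide dilutions in a U-bottom 96-well plate. Incubated 24 h at 37 °C without agitation. Unattached cells washed off, then 0.1% crystal violet stain read at 590 nm. No-bacteria blanks. Biomass expressed as % of untreated biofilm. At least three biological repeats.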

[2] = system: Pseudomonas aeruginosa PAO1; assay: Induction of biofilm degradation of Pseudomonas aeruginosa PAO1 in cystic fibrosis patient sputum at 10 uM incubated for 48 hr by resazurin staining based confocal microscopy analysis
[3] = system: Pseudomonas aeruginosa; assay: Induction of biofilm degradation of Pseudomonas aeruginosa clinical isolate 24 at sub MIC concentration incubated for 1 hr by crystal violet staining analysis; assay type: functional
Method in brief: (§2)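 Bacteria at 1 × 10^6 CFU/mL in BM2 grown static at 37 °C for 24 h to form biofilm. Wells rinsed of unattached cells, then exposed for 1 h to serial peptide dilutions (1.56–50 μM). Washed, stained with 0.1% crystal violet, A590 read. Biomass given as % of untreated biofilm; no-bacteria wells as blanks. At least three biological repeats.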

[4] = system: Pseudomonas aeruginosa; assay: Induction of biofilm degradation of Pseudomonas aeruginosa clinical isolate 238 at 50 uM incubated for 1 hr by crystal violet staining analysis relative to control; assay type: functional; method in brief: as §2
[5] = system: Pseudomonas aeruginosa; assay: Induction of biofilm degradation of Pseudomonas aeruginosa clinical isolate 995 at 50 uM incubated for 1 hr by crystal violet staining analysis relative to control; assay type: functional; method in brief: as §2
[6] = system: Pseudomonas aeruginosa; assay: Induction of biofilm degradation of Pseudomonas aeruginosa clinical isolate 72 at 50 uM incubated for 1 hr by crystal violet staining analysis relative to control; assay type: functional; method in brief: as §2
[7] = system: Pseudomonas aeruginosa; assay: Inhibition of biofilm formation of Pseudomonas aeruginosa clinical isolate 82 derived from cystic fibrosis patient sputum at 0.09 to 3.12 uM by crystal violet based staining analysis; assay type: functional, organism-based; settings: dose 0.09-3.12 µM
Method in brief: (§3)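 CF patient sputum diluted 10-fold with BM2, bacteria added with serial peptide dilutions starting from the highest MIC per isolate. Inoculum suspension 1 × 10^6 CFU/mL. Incubated 24 h at 37 °C without agitation. Unattached cells washed away, then 0.1% crystal violet staining and A590. Biomass given as % of untreated, with no-bacteria blanks.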

[8] = system: Pseudomonas aeruginosa; assay: Antibiofilm activity against Pseudomonas aeruginosa clinical isolate 99 assessed as inhibition of biofilm formation at sub-inhibitory concentration incubated for 24 hrs by crystal violet staining based microtiter plate method; assay type: functional, organism-based; method in brief: as §1
[9] = system: Pseudomonas aeruginosa; assay: Induction of biofilm degradation of Pseudomonas aeruginosa clinical isolate 59 at 50 uM incubated for 1 hr by crystal violet staining analysis relative to control; assay type: functional
Method in brief: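 Inoculum of 1 × 10^6 CFU/mL was grown 24 h at 37 °C without agitation to form biofilm. Wells were rinsed of unattached bacteria and exposed for 1 h to serial peptide dilutions (1.56–50 μM). They were then washed, stained with 0.1% crystal violet, and read at 590 nm with no-bacteria blanks. Biomass is given as % of untreated biofilm.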

[10] = system: Pseudomonas aeruginosa; assay: Induction of biofilm degradation of Pseudomonas aeruginosa clinical isolate 251 at 50 uM incubated for 1 hr by crystal violet staining analysis; assay type: functional; method in brief: as §2
[11] = system: Pseudomonas aeruginosa; assay: Induction of biofilm degradation of Pseudomonas aeruginosa PAO1 at 50 uM incubated for 1 hr by crystal violet staining analysis relative to control; assay type: functional; method in brief: as §2
[12] = system: Pseudomonas aeruginosa; assay: Inhibition of biofilm formation of Pseudomonas aeruginosa clinical isolate 24 derived from cystic fibrosis patient sputum at 0.09 to 3.12 uM by crystal violet based staining analysis; assay type: functional, organism-based; settings: dose 0.09-3.12 µM; method in brief: as §3
[13] = system: Pseudomonas aeruginosa; assay: Induction of biofilm degradation of Pseudomonas aeruginosa clinical isolate 59 at <12.5 uM incubated for 1 hr by crystal violet staining analysis; assay type: functional; method in brief: as §2
[14] = system: Pseudomonas aeruginosa; assay: Antibiofilm activity against Pseudomonas aeruginosa clinical isolate 82 in basal medium 2 at 12.5 to 100 uM incubated for 24 hrs by resazurin staining based microtiter plate method; assay type: functional, organism-based; settings: dose 12.5-100 µM
[15] = system: Pseudomonas aeruginosa; assay: Induction of biofilm degradation of Pseudomonas aeruginosa clinical isolate 29 at 50 uM incubated for 1 hr by crystal violet staining analysis relative to control; assay type: functional; method in brief: as §2
[16] = system: Pseudomonas aeruginosa; assay: Antibiofilm activity against Pseudomonas aeruginosa clinical isolate 46 assessed as inhibition of biofilm formation at sub-inhibitory concentration incubated for 24 hrs by crystal violet staining based microtiter plate method; assay type: functional, organism-based; method in brief: as §1
[17] = system: Pseudomonas aeruginosa; assay: Antibiofilm activity against Pseudomonas aeruginosa clinical isolate 71 assessed as inhibition of biofilm formation at sub-inhibitory concentration incubated for 24 hrs by crystal violet staining based microtiter plate method; assay type: functional, organism-based; method in brief: as §1
[18] = system: Pseudomonas aeruginosa; assay: Antibiofilm activity against Pseudomonas aeruginosa clinical isolate 24 in basal medium 2 at 12.5 to 100 uM incubated for 24 hrs by resazurin staining based microtiter plate method; assay type: functional, organism-based; settings: dose 12.5-100 µM
[19] = system: Pseudomonas aeruginosa; assay: Antibiofilm activity against Pseudomonas aeruginosa clinical isolate 72 assessed as inhibition of biofilm formation at sub-inhibitory concentration incubated for 24 hrs by crystal violet staining based microtiter plate method; assay type: functional, organism-based; method in brief: as §1
[20] = system: Pseudomonas aeruginosa; assay: Induction of biofilm degradation of Pseudomonas aeruginosa clinical isolate 40 at 50 uM incubated for 1 hr by crystal violet staining analysis relative to control; assay type: functional; method in brief: as §2
[21] = system: Pseudomonas aeruginosa; assay: Induction of biofilm degradation of Pseudomonas aeruginosa clinical isolate 82 at 50 uM incubated for 1 hr by crystal violet staining analysis relative to control; assay type: functional; method in brief: as §2
[22] = system: Pseudomonas aeruginosa; assay: Induction of biofilm degradation of Pseudomonas aeruginosa clinical isolate 53 at 50 uM incubated for 1 hr by crystal violet staining analysis relative to control; assay type: functional; method in brief: as §2
[23] = system: Pseudomonas aeruginosa; assay: Induction of biofilm degradation of Pseudomonas aeruginosa clinical isolate 52 at 50 uM incubated for 1 hr by crystal violet staining analysis relative to control; assay type: functional; method in brief: as §2
[24] = system: Pseudomonas aeruginosa; assay: Induction of biofilm degradation of Pseudomonas aeruginosa clinical isolate 99 at 50 uM incubated for 1 hr by crystal violet staining analysis relative to control; assay type: functional; method in brief: as §2
[25] = system: Pseudomonas aeruginosa; assay: Antibiofilm activity against Pseudomonas aeruginosa clinical isolate 629 assessed as inhibition of biofilm formation at sub-inhibitory concentration incubated for 24 hrs by crystal violet staining based microtiter plate method; assay type: functional, organism-based; method in brief: as §1
[26] = system: Pseudomonas aeruginosa; assay: Induction of biofilm degradation of Pseudomonas aeruginosa clinical isolate 25 at 50 uM incubated for 1 hr by crystal violet staining analysis relative to control; assay type: functional; method in brief: as §2
[27] = system: Pseudomonas aeruginosa; assay: Antibiofilm activity against Pseudomonas aeruginosa PAO1 in basal medium 2 at 12.5 to 100 uM incubated for 24 hrs by resazurin staining based microtiter plate method; assay type: functional, organism-based; settings: dose 12.5-100 µM
[28] = system: Pseudomonas aeruginosa; assay: Antibiofilm activity against Pseudomonas aeruginosa clinical isolate 25 assessed as inhibition of biofilm formation at sub-inhibitory concentration incubated for 24 hrs by crystal violet staining based microtiter plate method; assay type: functional, organism-based; method in brief: as §1
[29] = system: Pseudomonas aeruginosa; assay: Antibiofilm activity against Pseudomonas aeruginosa clinical isolate 46 in basal medium 2 at 12.5 to 100 uM incubated for 24 hrs by resazurin staining based microtiter plate method; assay type: functional, organism-based; settings: dose 12.5-100 µM
[30] = system: Pseudomonas aeruginosa; assay: Inhibition of biofilm formation of Pseudomonas aeruginosa PAO1 in patient derived CF-sputum at 0.09 to 3.12 uM by crystal violet based staining analysis; assay type: functional, organism-based; settings: dose 0.09-3.12 µM; method in brief: as §3
[31] = system: Pseudomonas aeruginosa; assay: Induction of biofilm degradation of Pseudomonas aeruginosa clinical isolate 629 at 50 uM incubated for 1 hr by crystal violet staining analysis relative to control; assay type: functional; method in brief: as §2
[32] = system: Pseudomonas aeruginosa; assay: Induction of biofilm degradation of Pseudomonas aeruginosa clinical isolate 46 at 50 uM incubated for 1 hr by crystal violet staining analysis relative to control; assay type: functional; method in brief: as §2
[33] = system: Pseudomonas aeruginosa; assay: Induction of biofilm degradation of Pseudomonas aeruginosa clinical isolate 71 at 50 uM incubated for 1 hr by crystal violet staining analysis relative to control; assay type: functional; method in brief: as §2
[34] = system: Pseudomonas aeruginosa; assay: Induction of biofilm degradation of Pseudomonas aeruginosa clinical isolate 40 at sub MIC concentration incubated for 1 hr by crystal violet staining analysis; assay type: functional; method in brief: as §2
[35] = system: Pseudomonas aeruginosa; assay: Induction of biofilm degradation of Pseudomonas aeruginosa clinical isolate 53 at sub MIC concentration incubated for 1 hr by crystal violet staining analysis; assay type: functional; method in brief: as §2
[36] = system: Pseudomonas aeruginosa; assay: Antibiofilm activity against Pseudomonas aeruginosa clinical isolate 53 assessed as inhibition of biofilm formation at sub-inhibitory concentration incubated for 24 hrs by crystal violet staining based microtiter plate method; assay type: functional, organism-based; method in brief: as §1
[37] = system: Pseudomonas aeruginosa; assay: Induction of biofilm degradation of Pseudomonas aeruginosa clinical isolate 24 incubated for 1 hr by crystal violet staining analysis relative to control; assay type: functional; settings: dose 50.0 µM; method in brief: as §2
[38] = system: Pseudomonas aeruginosa; assay: Induction of biofilm degradation of Pseudomonas aeruginosa clinical isolate 172 at 50 uM incubated for 1 hr by crystal violet staining analysis relative to control; assay type: functional; method in brief: as §2
[39] = system: Pseudomonas aeruginosa; assay: Inhibition of biofilm formation of Pseudomonas aeruginosa clinical isolate 24 derived from cystic fibrosis patient sputum at 0.78 to 25 uM by crystal violet based staining analysis; assay type: functional, organism-based; settings: dose 0.78-25 µM; method in brief: as §3

CC(C)C[C@H](NC(=O)[C@H](CC(C)C)NC(=O)[C@H](CC(C)C)NC(=O)[C@H](CC(C)C)NC(=O)[C@H](CCCCN)NC(=O)[C@H](CCCCN)NC(=O)[C@H](CCCCN)NC(=O)[C@H](CCCCN)NC(=O)[C@H](CCCCN)NC(=O)[C@H](CCCCN)NC(=O)[C@H](CC(C)C)NC(=O)[C@H](CC(C)C)NC(=O)[C@H](CC(C)C)NC(=O)[C@H](CC(C)C)NC(=O)[C@@H](N)CC(C)C)C(N)=O
40%: Activity [9]
active: inhibition [1] | Activity [2] | Activity [3] | inhibition [7] | inhibition [8] | inhibition [12] | Activity [13] | Activity [14] | inhibition [16] | inhibition [17] | Activity [18] | inhibition [19] | inhibition [25] | Activity [27] | inhibition [28] | Activity [29] | inhibition [30] | Activity [34] | Activity [35] | inhibition [36] | inhibition [39]
60%: Activity [4] | Activity [5] | Activity [6] | Activity [10] | Activity [11] | Activity [15] | Activity [20] | Activity [21] | Activity [22] | Activity [23] | Activity [24] | Activity [26] | Activity [31] | Activity [32] | Activity [33] | Activity [37] | Activity [38]
